Source: PubChem BioAssay (several laboratories)
HTR2A ag: mouse Htr2a agonists via beta-arrestin recruitment, primary screen, cell-based, luminescence; 5-hydroxytryptamine receptor 2A (Mus musculus), P35363; CHO-K1 mHTR2A beta-arrestin complementation; percent of 30 µM serotonin response; activation, % at 7.6 µM; 360,000 compounds, 0.66% hits; AID 624169, 2012;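 active = activation above a run cutoff, the mean activation of all tested compounds plus 3 SD, cut at about 14% in these data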
MC4R barr agon: MC4R agonists recruiting beta-arrestin, primary screen, cell-based, luminescence, agonist arm of biased-ligand search; U2OS MC4R beta-arrestin complementation; percent of melanotan II response, DMSO zero; activation, % at 8.9 µM; 360,000 compounds, 0.98% hits;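 active = activation above a per-plate cutoff, the mean activation of sample wells on that plate plus 3 SD, cut at about 8% in these data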
MIN6 prolif-1: inducers of MIN6 beta-cell proliferation, primary screen, ATP luminescence, uHTS; MIN6 cells proliferation, ATPlite luminescence, 48 h; cells starved in 0.2% serum; 100% = growth in 10% serum; proliferation, % at 10 µM; 330,000 compounds, 0.29% hits; AID 2380, 2010;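 active = compounds whose signal lies at least 3.5 SD above the mean of all wells on their plate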
MC4R antag cAMP: MC4R antagonists of cAMP signaling, primary screen, cell-based, TR-FRET, antagonist arm of biased-ligand search; Melanocortin receptor 4 (Homo sapiens), P32245; 360,000 compounds, 0.48% hits; inhibition, % at 6.5 µM; MC4R-expressing cells, MTII-stimulated cAMP, LANCE TR-FRET; AID 540295, 2011;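 active = inhibition above its plate's cutoff, the mean of tested wells on that plate plus 3 SD, cut at about 29% in these data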
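System – human MC4R-expressing U2OS cells · Also added – Melanotan II · Dosing – one concentration, 6.5 µM nominal · Timing – 30-min compound, 1-h challenge, 1-h detection, room temperature · Measured by – Eu-cAMP/anti-cAMP TR-FRET, emission 671 nm · Replicates – singlicate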
ANO1 block: TMEM16A chloride channel inhibitors, primary screen, cell-based, HTS; Anoctamin-1 (Mus musculus), Q8BHY3; HEK293 TMEM16A/YFP iodide influx fluorescence, ionomycin; normalized B-score (activity score, 25-100; higher = stronger inhibition) at 10 µM; 310,000 compounds, 1.2% hits;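 active = ratio plate-corrected score three or more library SD toward inhibition, starting fluorescence score within five deviations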;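 note: score derived from kinetic fluorescence span divided by baseline fluorescence per well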
Target sequence (Q8BHY3 whole entry, looked up): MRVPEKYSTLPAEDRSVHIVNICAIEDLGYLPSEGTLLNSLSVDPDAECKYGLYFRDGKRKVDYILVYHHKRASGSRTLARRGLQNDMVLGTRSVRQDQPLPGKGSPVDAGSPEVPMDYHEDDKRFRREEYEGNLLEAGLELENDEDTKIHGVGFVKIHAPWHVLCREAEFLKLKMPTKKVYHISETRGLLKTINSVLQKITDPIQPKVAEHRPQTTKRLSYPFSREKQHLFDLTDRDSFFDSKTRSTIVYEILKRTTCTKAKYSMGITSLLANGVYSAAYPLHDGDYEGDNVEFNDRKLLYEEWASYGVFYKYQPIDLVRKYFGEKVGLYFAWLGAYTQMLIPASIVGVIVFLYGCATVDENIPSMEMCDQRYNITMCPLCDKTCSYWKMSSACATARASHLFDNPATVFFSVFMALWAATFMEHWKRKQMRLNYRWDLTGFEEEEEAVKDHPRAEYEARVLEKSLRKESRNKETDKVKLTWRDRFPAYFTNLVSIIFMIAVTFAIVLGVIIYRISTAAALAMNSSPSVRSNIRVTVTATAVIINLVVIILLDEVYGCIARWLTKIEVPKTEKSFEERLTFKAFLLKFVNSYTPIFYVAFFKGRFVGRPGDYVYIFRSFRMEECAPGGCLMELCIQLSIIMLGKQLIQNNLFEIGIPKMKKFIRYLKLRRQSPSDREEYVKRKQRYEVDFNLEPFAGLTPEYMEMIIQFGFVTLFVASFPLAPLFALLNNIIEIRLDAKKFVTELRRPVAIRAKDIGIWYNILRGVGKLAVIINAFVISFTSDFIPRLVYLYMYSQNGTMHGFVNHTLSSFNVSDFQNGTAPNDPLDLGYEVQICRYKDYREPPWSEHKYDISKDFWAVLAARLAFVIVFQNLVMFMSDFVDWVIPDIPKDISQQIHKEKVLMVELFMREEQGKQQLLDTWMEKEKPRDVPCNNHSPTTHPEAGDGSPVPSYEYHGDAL
ANO1 activ: TMEM16A chloride channel activators or potentiators, primary screen, cell-based, HTS; HEK293 TMEM16A/YFP-H148Q/I152L, iodide quench fluorescence; stronger effect = lower value; B-score at 10 µM; AID 623877, 2012; 340,000 compounds, 0.3% hits;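 active = fluorescence-ratio B-score plate-corrected deviation score at least 3 library SD below zero, with starting fluorescence score within 5 deviations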;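 note: channel opened by trigger with iodide after compound preincubation; score built on the fluorescence ratio of max minus min over baseline; more negative score means more quench and so TMEM16A activation or potentiation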
MIN6 prolif-2: inducers of beta-cell proliferation in MIN6, confirmation, MIN6 cells, mouse. AID 463095, 2010. ATPlite luminescence, 48 h; cells kept in 0.2% serum; scaled between 0.2% and 10% serum. 920 tested, under 10 active. proliferation increase, % at 50 µM. shares compounds with MIN6 prolif-1;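 active = proliferation increase above 40% at any of the four tested concentrations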
Each line names hits and unclear results; the compound was inactive in the other large screens (follow-up assays come after a bar, where shown). This is a sample that favours compounds with a hit; in the whole collection about 3.4% have one here.

C[C@H]1C(=O)N(c2ccccc2)[C@@H]1c1ccccc1	none (no result: MIN6 prolif-1, ANO1 block)
COc1ccc(C(=O)/C(C#N)=N/Nc2ccc([N+](=O)[O-])cc2)cc1	ANO1 block 25
OCC[C@@H]1C[C@@H](O)[C@H](O)[C@]2(CCCc3ccccc3O2)O1	MIN6 prolif-1 14 | MIN6 prolif-2 inactive
C[C@@H]1COC(=O)[C@@H](CC(=O)OC(C)(C)C)C/C=C\C[C@@H](CC(=O)NCCO)C(=O)N1	none (no result: ANO1 block, ANO1 activ)
COc1ccccc1C(=O)NC(=O)COc1ccc([N+](=O)[O-])cc1	none
CCn1c(=O)c2cc(C(=O)N(C)c3ccc(OC)cc3OC)sc2c2ccccc21	MIN6 prolif-1 6.7 | MIN6 prolif-2 inactive
CCOc1nc2cnccc2n(CC(=O)Nc2ccccc2C(=O)OC)c1=O	MIN6 prolif-1 14 | MIN6 prolif-2 inactive
CCOC(=O)C1(Cc2ccccc2C)CCCN(C(=O)CCn2nccc2C)C1 (stereo unspecified)	MIN6 prolif-1 11 | MIN6 prolif-2 inactive
O=c1[nH]c(-[n+]2ccc3ccccc3c2)c(/C=N/N=C(\[O-])c2ccccc2)s1	ANO1 activ -12
COCCCNC(=O)c1cccc2c(-c3cccc(C(N)=O)c3)coc12	none (no result: MIN6 prolif-1, ANO1 block, ANO1 activ)
Cc1cc(C)c(S(=O)(=O)c2ccccc2)c(Cl)n1	MIN6 prolif-1 4.9 | MIN6 prolif-2 inactive
CCOC(=O)N1C(=O)[C@](CC)(c2ccccc2)N1C(=O)OCC	MIN6 prolif-1 12 | MIN6 prolif-2 inactive
CCC(=O)N1CCC1(C)C(=O)Nc1ccc(OC)c(OC)c1 (stereo unspecified)	none (no result: MIN6 prolif-1, ANO1 block, ANO1 activ)
CCn1cc(CN(C)S(=O)(=O)c2cccc([N+](=O)[O-])c2)cn1	MIN6 prolif-1 7.2 | MIN6 prolif-2 inactive
O=C(Nc1ccc(S(=O)(=O)Nc2ccnn2-c2ccccc2)cc1)C(F)(F)F	none
Cc1cccc2c(=O)cc(C(F)(F)F)[nH]c12	none
COc1ccc(C(=O)N2CCCC(c3ccccc3)C2)cc1 (stereo unspecified)	none
Cc1nn(-c2ccccc2)c(N)c1Sc1ccc([N+](=O)[O-])cc1	none
COc1ccc(C)c2sc(N(CCCN(C)C)C(=O)c3ccc(S(=O)(=O)N4CCc5ccccc5C4)cc3)nc12	MC4R barr agon 36.7 (no result: MIN6 prolif-1)
CCC(c1nnnn1-c1ccc2c(c1)OCCO2)N1CCN(Cc2c(F)cccc2Cl)CC1 (stereo unspecified)	none (no result: MC4R barr agon, MIN6 prolif-1, MC4R antag cAMP, ANO1 block, ANO1 activ)
Cc1cc(C(C#N)c2ccc(Cl)cc2)c(Cl)cc1NC(=O)c1cc(I)cc(I)c1O (stereo unspecified)	ANO1 block 100
O=C(COc1ccccc1Cl)Nc1ccc(S(=O)(=O)Nc2ccccn2)cc1	MIN6 prolif-1 0.0 | MIN6 prolif-2 inactive
Cc1cccc(-c2nc(CN3CCCC(C(=O)NC4CCCCCC4)C3)c(C)o2)c1 (stereo unspecified)	none
CCCCOc1ccc(C(=O)Nc2cccc(-n3cnnn3)c2)cc1OC	none
COc1ncnc(-c2ccccc2)c1-c1ccccc1	MIN6 prolif-1 7.8 | MIN6 prolif-2 inactive
Cc1ccc(F)cc1NC(=O)Nc1cc(C(C)(C)C)nn1C	MIN6 prolif-1 6.9 | MIN6 prolif-2 inactive
CN(C)CC1CCC/C(=C/c2ccc(Cl)cc2)C1=O (stereo unspecified)	none (no result: MIN6 prolif-1, ANO1 block)
Cc1cccc(-c2noc(CCCC(=O)NC3CCCC3)n2)c1	none
COc1cc2nc(Cl)nc(N3CCCCC3)c2cc1OC	MIN6 prolif-1 7.6 | MIN6 prolif-2 inactive
CCOc1ccccc1NC(=O)Cn1c(=O)c(OCC)nc2cnccc21	MIN6 prolif-1 12 | MIN6 prolif-2 inactive
Cc1ccc2nc(N(CCCN(C)C)C(=O)CCc3ccccc3)sc2c1	none (no result: MIN6 prolif-1)
COc1cccc(C(C(=O)NC2CCCCC2)N(C(=O)c2ccco2)c2ccc(-n3cnnn3)c(C)c2)c1 (stereo unspecified)	MIN6 prolif-1 7.7 | MIN6 prolif-2 inactive
CCN(CC)S(=O)(=O)c1ccc2c3c(cccc13)C(=O)N2	MIN6 prolif-1 11 | MIN6 prolif-2 inactive
O=C(/C=C/c1ccccc1)c1cc(Br)ccc(=O)c1O	ANO1 block 100
CCCCn1c(SCC(=O)Nc2sc3c(c2C(N)=O)CCC3)nnc1-c1ccccc1	MIN6 prolif-1 8.3 | MIN6 prolif-2 inactive
COC(=O)c1ccc(CO/N=C/c2ccc(OC)cc2OC)cc1	MIN6 prolif-1 8.0 | MIN6 prolif-2 inactive
O=C(CNC(=O)c1ccccc1Cl)Nc1ccc(F)cc1	MIN6 prolif-1 7.0 | MIN6 prolif-2 inactive
COc1ccccc1NC(=O)Nc1cc(C(C)(C)C)nn1C	none
CCSc1nc(N)c(C#N)c(-c2ccco2)c1C#N	MIN6 prolif-1 14 | MIN6 prolif-2 inactive
O=[N+]([O-])c1ccc(N2CCN(Cc3ccccc3)CC2)c2c1no[n+]2[O-]	none (no result: MIN6 prolif-1, ANO1 block, ANO1 activ)
CC1(C)Cc2c(cnn2-c2ccc(F)cc2)C(NC(=O)c2ccco2)C1 (stereo unspecified)	none
Cc1ccc(NC(=O)COC(=O)CNC(=O)C2CCCCC2)c(Br)c1	none
Oc1ccc(/C=N/Nc2cc(N3CCCC3)nc(N3CCCC3)n2)cc1	none
CC1(C(=O)NCc2ccccc2)CN(S(C)(=O)=O)CC(=O)N1C1CCN(Cc2ccccc2)CC1 (stereo unspecified)	none (no result: MC4R barr agon, MIN6 prolif-1, MC4R antag cAMP, ANO1 block, ANO1 activ)
COc1ccc(CC(=O)N2CCN(c3ccc(C4=NNC(=O)CC4C)cc3)CC2)cc1 (stereo unspecified)	MIN6 prolif-1 4.6 | MIN6 prolif-2 inactive
NC(=Nc1c([N+](=O)[O-])cnc2ccccc12)N1CCOCC1	none (no result: MC4R barr agon, MIN6 prolif-1, MC4R antag cAMP, ANO1 block, ANO1 activ)
CC(=O)Nc1nc(Cn2nnc(-c3ccc4c(c3)OCO4)n2)nc(N(C)C)n1	MIN6 prolif-1 8.8 | MIN6 prolif-2 inactive
COC(=O)CN1C(=O)C(O)(CC(=O)c2ccccc2)c2ccccc21 (stereo unspecified)	none
COc1ccc(CCC(=O)OCC(=O)NCc2ccc(OC)c(OC)c2)cc1OC	MIN6 prolif-1 9.2 (no result: ANO1 block) | MIN6 prolif-2 inactive
COc1ccc(C(=O)/C=C/c2ccc(O)cc2)c(O)c1C/C=C(\C)CCC=C(C)C	none (no result: ANO1 block)
N#Cc1cc(-c2ccccc2)cnc1Sc1ccc(Cl)cc1	none
